In the library only some 2.5% were active in any assay of this set; here they are far more common.
TRPC6 activator: activators of mouse TRPC6 channel. HEK293-TRPC6 membrane potential dye fluorescence; hits give high values. Q61143. B-score at 10 µM. 0.13% of 310,000 active. AID 2550;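 active = B-score of the integrated fluorescence ratio above library mean plus 3 SD, and starting fluorescence ratio within library mean plus 5 SD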;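 note: higher score means more depolarization so channel activation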
TRPC6 inhibitor: blocks the mouse TRPC6 cation channel; Q61143; HEK293-TRPC6, membrane potential dye, ACh-evoked depolarization; hits give low values; B-score at 10 µM; 1.1% of 310,000 active;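 active = B-score under library mean minus 3 SD, initial fluorescence not abnormally high, positive integrated signal ratio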;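 note: B-score derived from integrated fluorescence ratio over the kinetic read; more negative B-score means stronger inhibition of depolarization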
TRPC4 agonist: opens the mouse TRPC4 cation channel. B-score at 10 µM. 0.49% of 310,000 active. Q9QUQ5. HEK293 TRPC4beta/mu-opioid, Fluo4 calcium fluorescence; hits give high values. AID 2237;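 active = B-score above 5 SD of library B-scores, and initial fluorescence ratio not above library mean plus 5 SD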;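 note: positive B-score marks a calcium rise read as TRPC4 activation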
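Assay system – TRPC4beta and mu-opioid receptor HEK293 stable cells · Measured by – Fluo4 fluorescence, kinetic · Schedule – dye loading 45 min room temperature, 110 s kinetic read · Read-out – B-scored integrated calcium fluorescence ratio · Controls – buffer and maximal DAMGO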
TRPC4 inh: TRPC4 (mouse) channel inhibition. Q9QUQ5. HEK293 TRPC4beta/mu-opioid, DAMGO-evoked Fluo4 calcium flux; hits give low values. B-score at 10 µM. 0.39% of 300,000 active. AID 2247;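 active = B-score over 3 SD under the library average, no early fluorescence shift, positive overall ratio signal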
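Assay system: Stable TRPC4beta/mu-opioid receptor HEK293 cells | Reagent: DAMGO in two steps, submaximal then maximal | Compound dosing: Single concentration per test compound | Signal: Fluo4 Ca2+ flux fluorescence | Evaluation: Per-well B score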
Pemphigus Ab inh: human desmoglein-3 autoantibody binding inhibition; AID 588358; DSG3-coupled beads, scFv-anti-DSG3-GFP binding, flow cytometry; hits give low values; 0.48% of 310,000 active; binding (percent of control), % at 10 µM; P32926;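 active = binding more than 3 SD below its plate's average and above zero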;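 note: hits lower antibody fragment binding to DSG3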
TRPC4 PAM: allosterically enhances the mouse TRPC4 cation channel. Q9QUQ5. HEK293 TRPC4beta/mu-opioid, DAMGO EC20, Fluo-4 Ca2+ flux; hits give high values. B-score at 10 µM. 0.42% of 310,000 active. AID 2227;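 active = B-score of calcium response area above 5 SD of library B-scores, with initial fluorescence ratio within 5 SD of library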;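 note: B-score of integrated fluorescence ratio over time as area under calcium response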
TRPC4 spec 2: second selectivity test of TRPC6 inhibitors: effect on mouse TRPC4; shares compounds with TRPC6 inhibitor; HEK293 TRPC4/MOR, membrane potential dye fluorescence; channel activated by saturating DAMGO dose; inhibition, % at 10 µM; 42% of 920 active;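 active = compounds whose fluorescence signal differed from control wells by over 3 SD, either direction, in both duplicate plates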
TRPC4 spec: mouse TRPC4 off-target activity of TRPC6 inhibitors. shares compounds with TRPC6 inhibitor. HEK293 TRPC4/mu-opioid, membrane potential fluorescence. activity change, negative = inhibition, % at 10 µM. 61% of 920 active. AID 2777;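 active = rise or fall in signal beyond 3 SD of buffer-only wells in both replicate plates, either sign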;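 note: integrated kinetic ratio of fluorescence range over baseline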
HEK293 MPD ctr 2-1: parental HEK293 nonspecific activity of TRPC6 inhibitors, second screen; shares compounds with TRPC6 inhibitor; AID 2779; signal change vs control, % at 10 µM; parental HEK293 membrane potential dye fluorescence; maximal acetylcholine challenge after compound addition; 31% of 920 active;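 active = membrane potential signal moving either way by over 3 SD of the maximum-effect control, in both duplicate plates, meaning non-specific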
HEK293 MPD ctr-1: checks TRPC6 inhibitor effects in parental HEK293 cells; shares compounds with TRPC6 inhibitor; parental HEK293 membrane potential dye fluorescence; membrane potential signal change, % at 10 µM; 60% of 920 active; AID 2780;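 active = membrane potential signal shifting up or down by more than 3 SD of buffer-only wells, on both duplicate plates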
HEK293 MPD ctr-2: checks TRPC6 modulator effects in parental HEK293 cells. shares compounds with TRPC6 inhibitor. membrane potential dye fluorescence. membrane potential signal change, % at 10 µM. 51% of 2,400 active. AID 488924;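 active = membrane potential signal moves up or down beyond 5 SD from buffer-only wells, on both duplicate plates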
HEK293 MPD ctr 2-2: parental HEK293 nonspecific activity of TRPC6 modulators, second screen | membrane potential dye fluorescence; after compound, maximal acetylcholine stimulation | shares compounds with TRPC6 inhibitor | 14% of 2,400 active | AID 488926 | inhibition, % at 10 µM;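 active = membrane potential signal drops by more than 5 SD from the mean control signal, in both duplicate plates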;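 note: plate controls were acetylcholine ECmax control wells for no effect and buffer only wells for full effect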
TRPC4/MOR mod: mouse TRPC4 off-target activity of TRPC6 modulators; shares compounds with TRPC6 inhibitor; HEK293 TRPC4/mu-opioid, membrane potential fluorescence; percent change from control (negative = decrease, positive = increase), % at 10 µM; 69% of 2,400 active;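 active = membrane potential signal moved up or down beyond 5 SD of buffer control wells, in both duplicate plates, actives on both sides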;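 note: plate controls were assay buffer wells for no effect and DAMGO maximal-effect wells for full effect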
TRPC4/MOR inh 2: second check of whether TRPC6 modulators also affect mouse TRPC4; shares compounds with TRPC6 inhibitor; HEK293 TRPC4/mu-opioid, membrane potential dye fluorescence; stimulated with maximal-effect DAMGO; inhibition, % at 10 µM; 55% of 2,400 active; AID 488928;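 active = drop in membrane potential signal beyond 5 SD of the control wells in both duplicate plates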;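 note: TRPC4 counter screen for TRPC6 hits run under conditions tuned for TRPC6 not TRPC4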
TRPC6 block conf: mouse TRPC6 inhibitor confirmation. shares compounds with TRPC6 inhibitor. HEK293-TRPC6, membrane potential dye, ACh-evoked depolarization. inhibition, % at 10 µM. 43% of 3,300 active. AID 488960;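 active = fluorescence ratio falls more than 5 SD below the full-stimulation control mean, in both duplicate runs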;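 note: integrated fluorescence ratio of peak minus minimum over baseline after agonist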
TRPC6 act conf: confirmation of mouse TRPC6 activators. shares compounds with TRPC6 inhibitor. 11% of 2,800 active. HEK293-TRPC6 membrane potential dye fluorescence, FDSS. activation, % at 10 µM;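 active = ratio signal rise beyond 5 SD above unstimulated control wells' mean, seen in both duplicate runs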;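 note: plate controls were buffer EC0 wells for no effect and acetylcholine ECmax response for full effect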
An asterisk follows results filed as active; i = inactive; . = not tested or not shown.

SMILES	TRPC6 activator	TRPC6 inhibitor	TRPC4 agonist	TRPC4 inh	Pemphigus Ab inh	TRPC4 PAM	TRPC4 spec 2	TRPC4 spec	HEK293 MPD ctr 2-1	HEK293 MPD ctr-1	TRPC6 block conf	TRPC6 act conf	others
c1ccc2oc(C3=NNC(=NC4CC4)SC3)cc2c1	i	-8.4*	i	i	89	i	i	i	i	i	i	i
CC(NC(=O)N1CCN(c2ccccc2F)CC1)c1ccc(F)c(F)c1 (configuration not stated)	i	i	i	i	101	i	.	.	.	.	.	.
Cc1ccccc1NC(=O)OCc1cccnc1Oc1ccc(Cl)cc1	i	i	i	i	101	i	.	.	.	.	.	.
O=C(NCC(=O)N(c1ccc2c(c1)OCCO2)C(C(=O)NC1CCCC1)c1ccco1)c1ccco1 (configuration not stated)	i	-7.7*	i	i	99	i	i	1.1%*	i	0.7%*	62%*	.
C[n+]1ccccc1COc1ccc(C(C)(C)C)cc1	i	-5.1*	i	i	95	i	.	.	.	.	i	i	HEK293 MPD ctr-2=i;HEK293 MPD ctr 2-2=i;TRPC4/MOR mod=i;TRPC4/MOR inh 2=i
CCN(CC)CCN(C(=O)Cn1nnc(-c2ccc(C)o2)n1)C(C(=O)NC(C)(C)C)c1cccs1 (configuration not stated)	18*	i	i	i	104	i	.	.	.	.	i	242%*	HEK293 MPD ctr-2=488%*;HEK293 MPD ctr 2-2=i;TRPC4/MOR mod=112%*;TRPC4/MOR inh 2=32%*
CCc1cc2ccccc2nc1SCC(=O)Nc1cc(C)on1	i	i	i	i	87	i	.	.	.	.	.	.
COc1ccc(N2CC(C(=O)N3CCN(S(=O)(=O)c4ccc(F)c(F)c4)CC3)CC2=O)c(OC)c1 (configuration not stated)	.	.	.	.	113	.	.	.	.	.	.	.
CCOC(=O)c1cnc2ccccc2c1NCCO	i	-5.6*	i	i	108	i	.	.	.	.	49%*	i	HEK293 MPD ctr-2=-108%*;HEK293 MPD ctr 2-2=i;TRPC4/MOR mod=-14%*;TRPC4/MOR inh 2=40%*
O=C(NNS(=O)(=O)c1ccc(F)cc1)C1CCN(Cc2cccc(F)c2)CC1	i	-5*	i	i	102	i	.	.	.	.	i	i	HEK293 MPD ctr-2=i;HEK293 MPD ctr 2-2=i;TRPC4/MOR mod=i;TRPC4/MOR inh 2=i
COc1ccc(CCNC(=O)CSc2nnc3ccc(-c4cccnc4)nn23)cc1OC	i	i	i	i	95	i	.	.	.	.	.	.
O=C(Nc1ccccc1C(=O)NCCCN1CCOCC1)c1cccc([N+](=O)[O-])c1	i	i	i	i	109	i	.	.	.	.	.	.
CCN(CC)CCCNC1=C(Cl)C(=O)c2ccccc2C1=O	i	-6.2*	i	i	100	i	.	.	.	.	50%*	i	HEK293 MPD ctr-2=-180%*;HEK293 MPD ctr 2-2=i;TRPC4/MOR mod=-30%*;TRPC4/MOR inh 2=47%*
NCCNc1ccc(C(=O)N2c3ccccc3Sc3ccccc32)cc1[N+](=O)[O-]	i	-6.2*	i	i	104	i	.	.	.	.	54%*	i	HEK293 MPD ctr-2=i;HEK293 MPD ctr 2-2=i;TRPC4/MOR mod=-10%*;TRPC4/MOR inh 2=60%*
CNC(=O)c1c(NC(=O)c2ccc(S(=O)(=O)N3CCCCC3)cc2)sc2c1CCN(C(C)C)C2	i	i	i	i	106	i	.	.	.	.	.	.
Oc1c(C2=NCCNC(C(F)(F)F)=C2)ccc2ccccc12	i	-5*	i	i	101	i	.	.	.	.	i	i	HEK293 MPD ctr-2=-96%*;HEK293 MPD ctr 2-2=i;TRPC4/MOR mod=-22%*;TRPC4/MOR inh 2=47%*
Cn1c(=O)c2c(nc(SCCN3CCCCC3)n2Cc2ccccc2)n(C)c1=O	i	-9.2*	i	i	95	33*	42%*	22%*	i	-392%*	i	i
COc1ccc(N2C(=O)CSC23C(=O)N2CCCc4cccc3c42)cc1 (configuration not stated)	i	-14*	i	i	103	i	i	i	-29%*	i	81%*	i
O=C(CCc1n[nH]c(=O)[nH]c1=O)Nc1cccc([N+](=O)[O-])c1	i	i	i	i	105	i	.	.	.	.	.	.
C=CCNc1nc(NCc2ccccc2)c(C#N)c2c1CN(C)CC2	i	-6.5*	i	i	99	i	.	.	.	.	i	i	HEK293 MPD ctr-2=-75%*;HEK293 MPD ctr 2-2=i;TRPC4/MOR mod=-21%*;TRPC4/MOR inh 2=46%*
CC(=O)N/C(=C\c1ccccc1)C(=O)OCc1cccc(S(=O)(=O)N(C)C)c1	i	i	i	i	114	i	.	.	.	.	.	.
COc1ccccc1CN1CC(C(=O)NCc2nccn2C)CCC1=O (configuration not stated)	i	i	i	i	88	i	.	.	.	.	.	.
S=C(Nc1cccc(Cl)c1)N(CCCN1CCCC1)Cc1cccn1Cc1ccc(Cl)cc1	i	i	i	i	95	i	.	.	.	.	.	.
COc1ccc(-c2cn3c(C)c(C(=O)Nc4ccncc4)sc3n2)cc1	i	i	i	i	98	i	.	.	.	.	.	.
OCCN1CCN(c2ncnc3sc(-c4ccccc4)cc23)CC1	i	-6.2*	i	i	98	i	.	.	.	.	i	i	HEK293 MPD ctr-2=i;HEK293 MPD ctr 2-2=i;TRPC4/MOR mod=-9.5%*;TRPC4/MOR inh 2=36%*
O=C(Nc1cc(Cl)ccc1-n1cncn1)c1ccc(Br)o1	i	i	i	i	100	i	.	.	.	.	.	.

Screens: PubChem BioAssay, several laboratories
